Laboratory results from the M2OR odorant receptor database.
Substitutions are numbered along the chain they refer to.

How the values were obtained:
Conditions in all cases: stereoisomer not certain
OR5AR1 (Homo sapiens) = target: T1, OR5AR1 (Homo sapiens) (UniProt Q8NGP9)
T1 sequence (whole entry): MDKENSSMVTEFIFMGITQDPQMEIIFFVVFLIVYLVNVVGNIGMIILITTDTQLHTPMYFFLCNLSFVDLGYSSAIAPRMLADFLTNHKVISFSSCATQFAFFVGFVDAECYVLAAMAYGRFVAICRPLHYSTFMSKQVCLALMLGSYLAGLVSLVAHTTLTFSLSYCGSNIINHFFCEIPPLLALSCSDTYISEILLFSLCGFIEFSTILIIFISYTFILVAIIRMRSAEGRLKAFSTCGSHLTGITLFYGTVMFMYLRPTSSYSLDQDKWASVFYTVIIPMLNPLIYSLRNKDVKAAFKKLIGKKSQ
Outline: (§1)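 Whether a receptor–molecule pair is responsive (active) rests on the original authors' judgment that its measured signal was statistically different from baseline. Pairs without that judgment are non-responsive (inactive). Sources used varied assay methods, commonly transient luciferase assays in mammalian cell lines.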

OR5AS1 (Homo sapiens) = target: T2, OR5AS1 (Homo sapiens) (UniProt Q8N127)
T2 sequence (whole entry): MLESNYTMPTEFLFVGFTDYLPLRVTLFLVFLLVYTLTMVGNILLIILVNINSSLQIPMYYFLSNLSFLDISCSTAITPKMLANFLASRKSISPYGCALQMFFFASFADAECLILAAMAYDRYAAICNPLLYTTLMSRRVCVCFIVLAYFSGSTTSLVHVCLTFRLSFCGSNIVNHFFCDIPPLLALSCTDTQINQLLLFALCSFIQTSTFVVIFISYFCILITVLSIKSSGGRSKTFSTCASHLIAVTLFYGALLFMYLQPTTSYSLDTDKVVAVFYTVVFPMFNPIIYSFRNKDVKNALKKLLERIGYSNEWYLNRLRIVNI
Outline: as §1

OR5AU1 (Homo sapiens) = target: T3, OR5AU1 (Homo sapiens) (UniProt Q8NGC0)
T3 sequence (whole entry): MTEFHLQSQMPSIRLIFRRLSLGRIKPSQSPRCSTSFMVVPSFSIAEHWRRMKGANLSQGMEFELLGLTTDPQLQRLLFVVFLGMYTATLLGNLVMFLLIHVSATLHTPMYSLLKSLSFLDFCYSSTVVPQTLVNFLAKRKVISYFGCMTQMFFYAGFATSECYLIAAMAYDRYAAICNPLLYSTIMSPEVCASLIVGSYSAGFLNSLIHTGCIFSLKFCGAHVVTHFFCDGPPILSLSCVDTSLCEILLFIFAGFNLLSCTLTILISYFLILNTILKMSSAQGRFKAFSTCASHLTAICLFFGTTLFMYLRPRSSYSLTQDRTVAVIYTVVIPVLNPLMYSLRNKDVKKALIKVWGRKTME
Outline: as §1

OR5B12 (Homo sapiens) = target: T4, OR5B12 (Homo sapiens) (UniProt Q96R08)
T4 sequence (whole entry): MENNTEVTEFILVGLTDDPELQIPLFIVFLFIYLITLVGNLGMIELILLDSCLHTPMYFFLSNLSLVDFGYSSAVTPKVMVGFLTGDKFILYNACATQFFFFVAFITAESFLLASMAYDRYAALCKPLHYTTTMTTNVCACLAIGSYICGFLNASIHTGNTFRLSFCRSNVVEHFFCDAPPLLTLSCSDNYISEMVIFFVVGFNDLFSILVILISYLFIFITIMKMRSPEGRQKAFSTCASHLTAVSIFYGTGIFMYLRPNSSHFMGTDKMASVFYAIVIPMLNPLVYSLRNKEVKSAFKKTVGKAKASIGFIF
Outline: as §1

OR5B17 (Homo sapiens) = target: T5, OR5B17 (Homo sapiens) (UniProt Q8NGF7)
T5 sequence (whole entry): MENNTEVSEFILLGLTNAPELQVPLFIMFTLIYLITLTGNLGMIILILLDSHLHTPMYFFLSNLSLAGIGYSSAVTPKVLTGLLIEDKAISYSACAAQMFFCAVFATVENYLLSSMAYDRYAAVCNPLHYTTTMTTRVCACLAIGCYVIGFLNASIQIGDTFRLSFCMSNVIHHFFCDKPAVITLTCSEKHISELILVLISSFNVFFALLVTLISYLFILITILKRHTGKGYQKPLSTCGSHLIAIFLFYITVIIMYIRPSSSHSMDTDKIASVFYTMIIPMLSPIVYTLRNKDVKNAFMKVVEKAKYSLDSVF
Outline: as §1

OR5B2 (Homo sapiens) = target: T6, OR5B2 (Homo sapiens) (UniProt Q96R09)
T6 sequence (whole entry): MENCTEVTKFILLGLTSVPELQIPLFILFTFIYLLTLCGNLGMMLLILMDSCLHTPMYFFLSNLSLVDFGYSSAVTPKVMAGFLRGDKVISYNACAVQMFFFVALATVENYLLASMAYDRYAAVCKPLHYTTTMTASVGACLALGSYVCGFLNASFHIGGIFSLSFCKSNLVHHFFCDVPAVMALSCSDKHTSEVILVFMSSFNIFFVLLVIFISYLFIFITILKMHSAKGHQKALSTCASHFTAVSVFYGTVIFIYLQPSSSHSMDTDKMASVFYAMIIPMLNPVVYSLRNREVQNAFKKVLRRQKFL
Outline: as §1

OR5B2 E6D = test system: T7, OR5B2 E6D
T7 sequence (whole entry): T6 sequence (whole entry) with E6D
Outline: as §1

OR5B21 (Homo sapiens) = target: T8, OR5B21 (Homo sapiens) (UniProt A6NL26)
T8 sequence (whole entry): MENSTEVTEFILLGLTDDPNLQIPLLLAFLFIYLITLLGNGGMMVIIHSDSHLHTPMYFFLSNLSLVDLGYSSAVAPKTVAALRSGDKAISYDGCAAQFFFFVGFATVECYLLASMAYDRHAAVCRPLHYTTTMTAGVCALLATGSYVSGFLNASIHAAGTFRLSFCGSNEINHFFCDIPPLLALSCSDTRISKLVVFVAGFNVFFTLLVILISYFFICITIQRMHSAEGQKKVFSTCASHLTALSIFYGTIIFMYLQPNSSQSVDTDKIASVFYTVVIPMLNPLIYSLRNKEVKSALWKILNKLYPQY
Outline: as §1

OR5B3 (Homo sapiens) = target: T9, OR5B3 (Homo sapiens) (UniProt Q8NH48)
T9 sequence (whole entry): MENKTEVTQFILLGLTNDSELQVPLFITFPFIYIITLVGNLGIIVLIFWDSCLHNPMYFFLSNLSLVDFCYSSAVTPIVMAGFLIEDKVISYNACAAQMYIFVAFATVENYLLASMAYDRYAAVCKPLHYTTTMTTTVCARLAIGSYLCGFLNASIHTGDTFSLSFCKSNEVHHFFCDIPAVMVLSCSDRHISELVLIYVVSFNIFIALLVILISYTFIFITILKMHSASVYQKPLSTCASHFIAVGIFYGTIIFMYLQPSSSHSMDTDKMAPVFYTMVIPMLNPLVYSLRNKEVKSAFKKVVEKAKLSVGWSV
Outline: as §1

OR5B3 I198V G247A = test system: T10, OR5B3 I198V G247A
T10 sequence (whole entry): T9 sequence (whole entry) with I198V, G247A
Outline: as §1

OR5BC C141R = test system: T11, OR5BC C141R
T11 sequence (whole entry): T4 sequence (whole entry) with C141R
Outline: as §1

OR5BH L80I I85M = test system: T12, OR5BH L80I I85M
T12 sequence (whole entry): T5 sequence (whole entry) with L80I, I85M
Outline: as §1

OR5BH L80I = test system: T13, OR5BH L80I
T13 sequence (whole entry): T5 sequence (whole entry) with L80I
Outline: as §1

OR5C1 (Homo sapiens) = target: T14, OR5C1 (Homo sapiens) (UniProt Q8NGR4)
T14 sequence (whole entry): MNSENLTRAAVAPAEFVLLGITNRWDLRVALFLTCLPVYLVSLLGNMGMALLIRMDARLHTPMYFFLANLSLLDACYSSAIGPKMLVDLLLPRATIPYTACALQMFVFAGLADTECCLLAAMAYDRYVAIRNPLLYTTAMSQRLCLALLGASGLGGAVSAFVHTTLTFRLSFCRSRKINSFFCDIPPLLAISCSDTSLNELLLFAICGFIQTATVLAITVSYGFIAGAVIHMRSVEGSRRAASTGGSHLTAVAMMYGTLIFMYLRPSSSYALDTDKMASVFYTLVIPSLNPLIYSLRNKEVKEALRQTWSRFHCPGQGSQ
Outline: as §1

OR5D13 (Homo sapiens) = target: T15, OR5D13 (Homo sapiens) (UniProt Q8NGL4)
T15 sequence (whole entry): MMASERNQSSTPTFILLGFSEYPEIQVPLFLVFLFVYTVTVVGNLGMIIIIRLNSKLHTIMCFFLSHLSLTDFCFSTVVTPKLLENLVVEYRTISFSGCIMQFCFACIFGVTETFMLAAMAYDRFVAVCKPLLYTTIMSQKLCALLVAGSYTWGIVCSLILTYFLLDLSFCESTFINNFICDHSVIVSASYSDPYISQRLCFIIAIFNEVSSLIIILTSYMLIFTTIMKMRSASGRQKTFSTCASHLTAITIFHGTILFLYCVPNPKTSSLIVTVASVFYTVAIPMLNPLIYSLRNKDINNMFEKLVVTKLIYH
Outline: as §1

OR5D14 (Homo sapiens) = target: T16, OR5D14 (Homo sapiens) (UniProt Q8NGL3)
T16 sequence (whole entry): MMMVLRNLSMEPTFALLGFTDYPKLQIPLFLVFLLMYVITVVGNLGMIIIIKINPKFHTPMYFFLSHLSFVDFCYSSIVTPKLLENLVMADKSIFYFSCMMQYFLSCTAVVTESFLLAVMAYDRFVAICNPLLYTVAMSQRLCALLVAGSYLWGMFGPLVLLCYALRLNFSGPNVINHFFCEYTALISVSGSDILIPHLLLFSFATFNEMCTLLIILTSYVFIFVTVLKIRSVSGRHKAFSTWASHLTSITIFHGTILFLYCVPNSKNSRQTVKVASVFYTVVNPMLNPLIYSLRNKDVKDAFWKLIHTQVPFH
Outline: as §1

OR5D16 (Homo sapiens) = target: T17, OR5D16 (Homo sapiens) (UniProt Q8NGK9)
T17 sequence (whole entry): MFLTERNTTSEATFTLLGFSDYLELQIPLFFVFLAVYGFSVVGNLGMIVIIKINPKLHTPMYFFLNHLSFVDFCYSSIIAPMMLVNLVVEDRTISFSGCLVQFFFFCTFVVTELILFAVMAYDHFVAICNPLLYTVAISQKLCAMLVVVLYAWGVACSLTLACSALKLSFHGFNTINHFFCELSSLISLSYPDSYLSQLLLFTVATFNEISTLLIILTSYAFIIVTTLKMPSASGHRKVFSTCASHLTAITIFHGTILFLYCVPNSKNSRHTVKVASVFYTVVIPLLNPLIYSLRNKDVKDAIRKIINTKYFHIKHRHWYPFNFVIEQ
Outline: as §1

OR5D18 (Homo sapiens) = target: T18, OR5D18 (Homo sapiens) (UniProt Q8NGL1)
T18 sequence (whole entry): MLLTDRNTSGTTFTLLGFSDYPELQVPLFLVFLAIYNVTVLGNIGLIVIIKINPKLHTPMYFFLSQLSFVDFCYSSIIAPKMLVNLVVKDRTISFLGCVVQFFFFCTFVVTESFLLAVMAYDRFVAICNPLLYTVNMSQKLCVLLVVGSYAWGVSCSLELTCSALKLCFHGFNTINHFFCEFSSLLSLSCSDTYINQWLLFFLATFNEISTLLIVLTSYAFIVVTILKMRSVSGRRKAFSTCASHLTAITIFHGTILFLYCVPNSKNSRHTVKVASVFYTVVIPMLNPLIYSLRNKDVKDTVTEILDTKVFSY
Outline: as §1

OR5DD C62Y = test system: T19, OR5DD C62Y
T19 sequence (whole entry): T15 sequence (whole entry) with C62Y
Outline: as §1

OR5DE S249A L290P = test system: T20, OR5DE S249A L290P
T20 sequence (whole entry): T16 sequence (whole entry) with S249A, L290P
Outline: as §1

Measured: odorant receptor agonist call;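 note: active if original authors judged signal statistically different from baseline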

CC1=C(O)C(=O)C(C)O1 (configuration not stated)
inactive: all assays above

CCCCCC1C(=O)CCC1CC(=O)OC (configuration not stated)
inactive: OR5B17 (Homo sapiens)

CCCCCC(S)C(C)CO (configuration not stated)
not listed: OR5B2 E6D | OR5B3 I198V G247A | OR5BC C141R | OR5BH L80I I85M | OR5BH L80I | OR5DD C62Y | OR5DE S249A L290P
inactive: all other assays above

CCC1OC(=O)C(O)=C1C (configuration not stated)
inactive: all assays above

Cc1cnc(C)c(C)n1
inactive: all assays above

CC1=NC(C)C(C)S1 (configuration not stated)
inactive: all assays above

CC1CCCCCCCCCCCCC(=O)C1 (configuration not stated)
not listed: OR5B2 E6D | OR5B3 I198V G247A | OR5BC C141R | OR5BH L80I I85M | OR5BH L80I | OR5DD C62Y | OR5DE S249A L290P
inactive: all other assays above

CCCCCC(=O)C(C)C(C)=O (configuration not stated)
not listed: OR5B2 E6D | OR5B3 I198V G247A | OR5BC C141R | OR5BH L80I I85M | OR5BH L80I | OR5DD C62Y | OR5DE S249A L290P
inactive: all other assays above

CC(C)(C)C1CCCCC1OCCCCO (configuration not stated)
inactive: OR5B17 (Homo sapiens)

CCCCCC1COCCC1OC(C)=O (configuration not stated)
inactive: OR5B17 (Homo sapiens)
